Measured values published in ChEMBL document CHEMBL1152940 (Bioorg Med Chem, 2009).

Experiments:
D(2) dopamine receptor [1] = target: T1, D(2) dopamine receptor (Rattus norvegicus, UniProt P61169); test: Displacement of [3H]raclopride from rat dopamine D2short receptor expressed in CHO-K1 cells by liquid scintillation counting; format: cell-based
D(2) dopamine receptor [2] = target: T1, D(2) dopamine receptor; test: Agonist activity at rat dopamine D2short receptor expressed in CHO-K1 cells assessed as stimulation of [35S]GTPgammaS binding by liquid scintillation counting; format: functional, cell-based
D(1A) dopamine receptor = D(1A) dopamine receptor (Homo sapiens, UniProt P21728); test: Displacement of [3H]SCH23390 from dopamine D1 receptor expressed in Ltk deficient fibroblast cells by liquid scintillation counting; format: cell-based
D(1A) dopamine receptor, sequence (P21728 whole entry): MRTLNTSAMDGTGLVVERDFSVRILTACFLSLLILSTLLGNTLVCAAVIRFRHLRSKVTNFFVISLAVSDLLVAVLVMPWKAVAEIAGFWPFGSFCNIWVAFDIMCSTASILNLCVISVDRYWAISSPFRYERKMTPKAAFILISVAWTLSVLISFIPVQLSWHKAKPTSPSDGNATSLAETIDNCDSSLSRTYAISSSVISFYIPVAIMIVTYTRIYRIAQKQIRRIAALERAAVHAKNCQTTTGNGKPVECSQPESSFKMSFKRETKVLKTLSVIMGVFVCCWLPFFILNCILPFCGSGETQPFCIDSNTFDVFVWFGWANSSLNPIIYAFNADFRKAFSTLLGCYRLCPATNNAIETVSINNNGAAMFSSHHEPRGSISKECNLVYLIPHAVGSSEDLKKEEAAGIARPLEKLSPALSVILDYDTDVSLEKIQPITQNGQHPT

[3] = Selectivity index, ratio of Ki for dopamine D1 receptor to Ki for rat dopamine D2short receptor
[4] = target: D(2) dopamine receptor (Rattus norvegicus) (UniProt P61169); test: Agonist activity at rat dopamine D2short receptor expressed in CHO-K1 cells assessed as stimulation of [35S]GTPgammaS binding by liquid scintillation counting relative to dopamine; format: functional, cell-based
D(2) dopamine receptor (Rattus norvegicus), sequence (P61169 whole entry): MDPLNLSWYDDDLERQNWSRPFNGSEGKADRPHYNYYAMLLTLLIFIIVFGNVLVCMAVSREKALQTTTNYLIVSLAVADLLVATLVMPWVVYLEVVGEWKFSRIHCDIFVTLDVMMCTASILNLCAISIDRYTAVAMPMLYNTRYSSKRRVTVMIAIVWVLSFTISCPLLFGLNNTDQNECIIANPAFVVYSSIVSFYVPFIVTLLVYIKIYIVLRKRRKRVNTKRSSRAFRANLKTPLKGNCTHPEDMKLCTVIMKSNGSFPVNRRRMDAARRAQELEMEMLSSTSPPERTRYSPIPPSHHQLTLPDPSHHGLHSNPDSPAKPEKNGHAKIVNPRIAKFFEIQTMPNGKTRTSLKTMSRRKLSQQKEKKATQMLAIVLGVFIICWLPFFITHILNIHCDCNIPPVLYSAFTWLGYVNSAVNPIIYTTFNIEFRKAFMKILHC
Method in brief: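 Membranes from CHO-K1 cells stably expressing the receptor were prepared by sonication in Tris buffer (pH 7.4, with NaCl, KCl, MgCl2 and EDTA). They were incubated with 0.2 nM [35S]GTPγS, 10 µM GDP and a compound concentration series for 90 min at 25 °C. Samples were filtered on GF/B and washed with ice-cold phosphate buffer before scintillation counting. Curves were fitted by non-linear regression. Means ± SEM come from ≥2 independent experiments, each in duplicate.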

T1 sequence (P61169 whole entry): as above

## CCCN1CCc2cc(C)cc3c2[C@H]1Cc1ccc(O)c(O)c1-3
D(2) dopamine receptor [1]
  Ki: 9.2 nM
D(2) dopamine receptor [2]
  EC50: 40 nM
D(1A) dopamine receptor
  Ki: 278 nM
[3]
  Ratio Ki: 30
[4]
  Efficacy: 65%

## CCN1CCc2cc(C)cc3c2[C@H]1Cc1ccc(O)c(O)c1-3
D(2) dopamine receptor [1]
  Ki: 115 nM
D(2) dopamine receptor [2]
  EC50: 480 nM
D(1A) dopamine receptor
  Ki: 1340 nM
[3]
  Ratio Ki: 12
[4]
  Efficacy: 112%

## CCN1CCc2cc(-c3ccc(O)cc3)cc3c2[C@H]1Cc1ccc(O)c(O)c1-3
D(2) dopamine receptor [1]
  Ki: 1.5 nM
D(2) dopamine receptor [2]
  EC50: 8.7 nM
D(1A) dopamine receptor
  Ki: 124 nM
[3]
  Ratio Ki: 83
[4]
  Efficacy: 112%

## CN1CCc2cccc3c2[C@H]1Cc1ccc(O)c(O)c1-3
[4]
  Efficacy: 58%

## CN1CCc2cc(-c3ccc(O)cc3)cc3c2[C@H]1Cc1ccc(O)c(O)c1-3
D(2) dopamine receptor [2]
  EC50: 8.5 nM
D(1A) dopamine receptor
  Ki: 755 nM
[3]
  Ratio Ki: 182

## CCCN1CCc2cc(-c3ccc(O)cc3)cc3c2[C@H]1Cc1ccc(O)c(O)c1-3
D(2) dopamine receptor [1]
  Ki: 2 nM
D(2) dopamine receptor [2]
  EC50: 12 nM
D(1A) dopamine receptor
  Ki: 94 nM
[3]
  Ratio Ki: 47
[4]
  Efficacy: 99%

## Cc1cc2c3c(c1)-c1c(ccc(O)c1O)C[C@H]3N(C)CC2
D(2) dopamine receptor [2]
  EC50: 43 nM

## CCN1CCc2cc(-c3ccccc3)cc3c2[C@H]1Cc1ccc(O)c(O)c1-3
D(2) dopamine receptor [1]
  Ki: 14 nM
D(2) dopamine receptor [2]
  EC50: 51 nM
D(1A) dopamine receptor
  Ki: 31 nM
[3]
  Ratio Ki: 2.2
[4]
  Efficacy: 72%

## CCCN1CCc2cc(-c3ccccc3)cc3c2[C@H]1Cc1ccc(O)c(O)c1-3
D(2) dopamine receptor [1]
  Ki: 192 nM
D(2) dopamine receptor [2]
  EC50: 577 nM
D(1A) dopamine receptor
  Ki: 669 nM
[3]
  Ratio Ki: 3.5
[4]
  Efficacy: 100%

## CN1CCc2cc(-c3ccccc3)cc3c2[C@H]1Cc1ccc(O)c(O)c1-3
D(2) dopamine receptor [2]
  EC50: 23 nM
D(1A) dopamine receptor
  Ki: 88 nM
[3]
  Ratio Ki: 7.5
